According to ChEMBL document CHEMBL3861973, “Caldoramide, a Modified Pentapeptide from the Marine Cyanobacterium Caldora penicillata” (J Nat Prod, 2016):

Legend:
[1] = Cytotoxicity against human HCT116 cells assessed as reduction in cell viability measured after 48 hrs by MTT assay; assay type: functional, cell-based; conditions: HCT-116, 48 h
Outline: (§1)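 Parental HCT116, HIF-1α/HIF-2α double-knockout and oncogenic-KRAS-knockout (wild-type KRAS) isogenic lines grown in DMEM + 10% FBS, 37 °C, 5% CO2. Seeded at 10,000 cells/well; compound added at various concentrations 24 h later.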

[2] = Cytotoxicity against human HIF1alpha and HIF2alpha deficit HCT116 cells assessed as reduction in cell viability measured after 48 hrs by MTT assay; assay type: functional, cell-based; conditions: HCT-116, 48 h; outline: as §1
[3] = Cytotoxicity against oncogenic KRAS knockout human HCT116 cells assessed as reduction in cell viability measured after 48 hrs by MTT assay; assay type: functional, cell-based; conditions: HCT-116, 48 h; outline: as §1
[4] = Cytotoxicity against human HIF1alpha and HIF2alpha deficit HCT116 cells assessed as reduction in cell viability measured after 48 hrs by MTT assay relative to parental HCT116 cells; assay type: functional; conditions: HCT-116, 48 h
Outline: (§2)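 Same isogenic HCT116 MTT set-up: cells in DMEM + 10% FBS at 37 °C, 5% CO2, 10,000 cells/well, dosed at graded concentrations after 24 h, MTT read 48 h post-treatment. Maximum efficacy in each knockout line expressed as percent of that in parental HCT116.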

[5] = Cytotoxicity against oncogenic KRAS knockout human HCT116 cells expressing wild type KRAS assessed as reduction in cell viability measured after 48 hrs by MTT assay relative to parental HCT116 cells; assay type: functional; conditions: HCT-116, 48 h; outline: as §2
[6] = Cytotoxicity against human HCT116 cells assessed as reduction in cell viability measured after 48 hrs by ATPlite 1step luminescence assay; assay type: functional, cell-based; conditions: HCT-116, 48 h
[7] = Cytotoxicity against human HIF1alpha and HIF2alpha deficit HCT116 cells assessed as reduction in cell viability measured after 48 hrs by ATPlite 1step luminescence assay; assay type: functional, cell-based; conditions: HCT-116, 48 h
[8] = Cytotoxicity against oncogenic KRAS knockout human HCT116 cells expressing wild type KRAS assessed as reduction in cell viability measured after 48 hrs by ATPlite 1step luminescence assay; assay type: functional, cell-based; conditions: HCT-116, 48 h
[9] = Cytotoxicity against human HIF1alpha and HIF2alpha deficit HCT116 cells assessed as reduction of cell viability measured after 48 hrs by ATPlite 1step luminescence assay relative to parental HCT116 cells; assay type: functional; conditions: HCT-116, 48 h
[10] = Cytotoxicity against oncogenic KRAS knockout human HCT116 cells expressing wild type KRAS assessed as reduction in cell viability measured after 48 hrs by ATPlite 1step luminescence assay relative to parental HCT116 cells; assay type: functional; conditions: HCT-116, 48 h
HCT-116 [11] = experiment: Selectivity ratio of IC50 for human HIF1alpha and HIF2alpha deficit HCT116 cells to IC50 for human HCT116 cells; assay type: functional
HCT-116 [12] = experiment: Selectivity ratio of IC50 for oncogenic KRAS knockout human HCT116 cells to IC50 for human HCT116 cells; assay type: functional

Row | SMILES | IC50 [1] [nM] | IC50 [2] [nM] | IC50 [3] [nM] | Emax [4] [%] | Emax [5] [%] | IC50 [6] [nM] | IC50 [7] [nM] | IC50 [8] [nM] | Emax [9] [%] | Emax [10] [%] | Ratio IC50 (HCT-116 [11]) | Ratio IC50 (HCT-116 [12])
1 | CC[C@H](C)[C@@H](C(=O)N1C(=O)C=C(OC)[C@@H]1Cc1ccccc1)N(C)C(=O)[C@H](C(C)C)N(C)C(=O)[C@@H](NC(=O)[C@H](C(C)C)N(C)C)C(C)C | 3900 | 5200 | 8600 | 67 | 100 |  |  |  |  |  |  | 
2 | CCCCCCCC(=O)SCC/C=C/[C@@H]1CC(=O)NCc2nc(cs2)C2=N[C@@](C)(CS2)C(=O)N[C@@H](C(C)C)C(=O)O1 [LARGAZOLE] |  |  |  |  |  | 6.41 | 18 | 3.7 | 70 | 67 |  | 
3 | CC[C@H](C)[C@@H]([C@@H](CC(=O)N1CCC[C@H]1[C@H](OC)[C@@H](C)C(=O)N[C@@H](Cc1ccccc1)c1nccs1)OC)N(C)C(=O)[C@@H](NC(=O)[C@H](C(C)C)N(C)C)C(C)C [DOLASTATIN-10] |  |  |  |  |  | 0.48 | 65 | 24 | 74 | 83 | >50 | >50
